IMP-1 inhibitor = blocks Pseudomonas aeruginosa IMP-1 metallo-beta-lactamase; purified IMP-1, nitrocefin hydrolysis, epi-absorbance fluorescence; inhibition, % at 5.6 µM; 290,000 tested, 0.45% active; AID 1556;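 active = inhibition above the mean plus 3 SD of all compounds in the same screening run, cut at about 4.5% in these data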;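 also: 0% = IMP-1 with DMSO and 100% = DMSO wells lacking enzyme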
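System – purified recombinant IMP-1 beta-lactamase · Input – IMP-1 dispensed at 0.2 nM · Timing – 15 min preincubation plus 25 min reaction at 25 °C · Signal – Epi-absorbance fluorescence, 480 nm excitation, 530 nm emission · Measure – percent IMP-1 inhibition derived from blank-referenced optical density · Controls – Enzyme-plus-DMSO low control, enzyme-free DMSO high control · Replication – singlicate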
VIM-2 inhibitor = inhibitors of Pseudomonas aeruginosa VIM-2 metallo-beta-lactamase; purified VIM-2, nitrocefin hydrolysis, epi-absorbance fluorescence; 290,000 tested, 0.89% active; inhibition, % at 5.6 µM;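 active = inhibition above the mean of all tested compounds plus 3 SD, cutoff set per screening run, cut at about 7.5% in these data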;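 also: red hydrolysis product quenches plate fluorescence so inhibitors raise well fluorescence; 0% = enzyme with DMSO and 100% = DMSO without enzyme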
NS3 helicase inh = inhibitors of Hepatitis C virus NS3 helicase. AID 1800. inhibition, % at 10.9 µM. 290,000 tested, 0.56% active. NS3 helicase DNA unwinding, Cy5 molecular beacon fluorescence;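 active = inhibition above the mean of all tested compounds plus 3 SD, set per campaign, cut at about 35% in these data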;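 also: 0% = DMSO wells and 100% = thioflavine S control wells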
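System: HCV NS3 helicase fragment; control set: DMSO and thioflavine S; technique: Cy5 fluorescence at 0 and 60 min, beacon hairpin quenching; reagent: beacon DNA duplex substrate plus ATP; replicates: singlicate; schedule: 1 h reaction at 25 °C, ATP-initiated; medium: MOPS buffer pH 6.5 with MgCl2, DTT, Tween20, BSA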
UBC9 SUMO inh = blocks human SUMOylation mediated by UBC9; P63279; HTRF SUMOylation assay, SAE1/SAE2 + UBC9, in vitro; inhibition, % at 35 µM; 290,000 tested, 0.36% active; AID 2006; in the data active = inhibition above about 50%, passing the limit was not always enough
Target sequence (P63279 whole entry, looked up): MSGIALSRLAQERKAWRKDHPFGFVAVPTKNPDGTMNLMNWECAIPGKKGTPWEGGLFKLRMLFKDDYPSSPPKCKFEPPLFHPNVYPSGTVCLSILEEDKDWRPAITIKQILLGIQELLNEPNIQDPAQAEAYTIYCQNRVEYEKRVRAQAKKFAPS
DNA FID counter = counter-screen for HCV NS3 helicase inhibitors: DNA intercalator displacement; 290,000 tested, 0.17% active; AID 1845; DNA fluorescent intercalator displacement, fluorescence; inhibition, % at 7.9 µM; in the data active = inhibition above about 37%;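 also: 0% = vehicle and 100% = reference compound; higher means more ethidium bromide displaced from hairpin DNA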
An asterisk follows results filed as active. In the library only some 2.1% were active in any assay of this set; here they are far more common.

What do the screens show for `O=C(COC(=O)CNC(=O)c1ccccc1F)Nc1cccnc1Cl`?
IMP-1 inhibitor: 1; VIM-2 inhibitor: 1; NS3 helicase inh: 0; UBC9 SUMO inh: -4; DNA FID counter: 3

How did O=c1[nH]c(CN2CCN(c3ccccc3)CC2)nc2ccccc12 do in these assays?
IMP-1 inhibitor: -2; VIM-2 inhibitor: -1; NS3 helicase inh: 0; UBC9 SUMO inh: 2; DNA FID counter: -9

What do the screens show for `Cc1cc(Br)ccc1OCCNCc1ccccc1`?
IMP-1 inhibitor: -1; VIM-2 inhibitor: -2; NS3 helicase inh: -35; UBC9 SUMO inh: 5; DNA FID counter: 38*

How did CCOC(=O)C1(C(F)(F)F)N=C(c2cccnc2)OC(N2CCCCC2)=N1 (stereo not given) do in these assays?
IMP-1 inhibitor: -3; VIM-2 inhibitor: -3; NS3 helicase inh: -9; UBC9 SUMO inh: -8; DNA FID counter: -23

Results for Cc1cccc(NC(=O)N2CCN(Cc3ccc4c(c3)OCO4)CC2)c1C ?
IMP-1 inhibitor: -1; VIM-2 inhibitor: -2; NS3 helicase inh: -14; UBC9 SUMO inh: 11; DNA FID counter: -7

What do the screens show for `C/C(N)=C(/C#N)C(=O)COC(=O)CNS(=O)(=O)c1c(F)cccc1F`?
IMP-1 inhibitor: -1; VIM-2 inhibitor: 0; NS3 helicase inh: -10; UBC9 SUMO inh: 19; DNA FID counter: 6

Results for Cc1cc2[nH]c3c(c[n+](C)c4ccccc34)c2cc1C ?
IMP-1 inhibitor: 11*; VIM-2 inhibitor: 6; NS3 helicase inh: 27; UBC9 SUMO inh: 22; DNA FID counter: 64*

How did OCc1cc(-c2ccc(Cl)c(Cl)c2)on1 do in these assays?
IMP-1 inhibitor: 1; VIM-2 inhibitor: -2; NS3 helicase inh: -8; UBC9 SUMO inh: -3; DNA FID counter: -1

Results for COCCNC(=O)CCCCCNS(=O)(=O)c1ccc(C)cc1 ?
IMP-1 inhibitor: -4; VIM-2 inhibitor: -4; NS3 helicase inh: 2; UBC9 SUMO inh: -3; DNA FID counter: 1

Results for CN1C(=O)c2cccc3c(N(C)C)ccc(c23)C1=O ?
IMP-1 inhibitor: 1; VIM-2 inhibitor: 9.8*; NS3 helicase inh: 1; UBC9 SUMO inh: 6; DNA FID counter: -2

How did O=C(c1ccc(Cl)c([N+](=O)[O-])c1)N1CCN(C(=O)c2ccco2)CC1 do in these assays?
IMP-1 inhibitor: -2; VIM-2 inhibitor: -2; NS3 helicase inh: -3; UBC9 SUMO inh: -18; DNA FID counter: -4

How did O=S(=O)(c1ccc(Cl)c(NC(=S)N/N=C/c2c(F)cccc2F)c1)N1CCOCC1 do in these assays?
IMP-1 inhibitor: -3; VIM-2 inhibitor: 10*; NS3 helicase inh: 2; UBC9 SUMO inh: 0; DNA FID counter: -6

What do the screens show for `COc1cc(/C=C(/C#N)C(=O)Nc2ccccc2)ccc1OCc1ccc(C(=O)O)cc1`?
IMP-1 inhibitor: -2; VIM-2 inhibitor: -2; NS3 helicase inh: 19; UBC9 SUMO inh: 5; DNA FID counter: -25

Results for COc1ccc(O)c(-c2[nH]ncc2C(=O)c2cccc(C)c2)c1 ?
IMP-1 inhibitor: 5.1*; VIM-2 inhibitor: -1; NS3 helicase inh: 6; UBC9 SUMO inh: -12; DNA FID counter: -6

What do the screens show for `COc1cccc(NC(=S)N(CCCN2CCCC2)Cc2cccn2Cc2ccc(Cl)cc2)c1`?
IMP-1 inhibitor: -2; VIM-2 inhibitor: -3; NS3 helicase inh: -83; UBC9 SUMO inh: -4; DNA FID counter: 37*

What do the screens show for `Cc1ccc(SC(C)C(=O)Nc2ncn[nH]2)cc1` (stereo not given)?
IMP-1 inhibitor: 39*; VIM-2 inhibitor: -6; NS3 helicase inh: 2; UBC9 SUMO inh: 7; DNA FID counter: -4

How did O=C(CSc1nnc2ccccn12)Nc1ccc2c(c1)OCCO2 do in these assays?
IMP-1 inhibitor: -4; VIM-2 inhibitor: -4; NS3 helicase inh: 1; UBC9 SUMO inh: 4; DNA FID counter: -7

Results for CC(=O)Oc1cc2oc(=O)c3c(c2cc1Cl)CCC3 ?
IMP-1 inhibitor: -5; VIM-2 inhibitor: 9.7*; NS3 helicase inh: 10; UBC9 SUMO inh: 9; DNA FID counter: -7

What do the screens show for `COc1ccccc1C(=O)NNC(=O)c1ccccc1F`?
IMP-1 inhibitor: 8.6*; VIM-2 inhibitor: -2; NS3 helicase inh: 2; UBC9 SUMO inh: 4; DNA FID counter: -3
